Measured values of several laboratories.
Compare with care: the assays were run in different laboratories.
Target: Calcium/calmodulin-dependent protein kinase type 1 (CAMK1, Homo sapiens, UniProt Q14012)

Compound | test | conditions | quantity | value
Oc1cccc(-c2nc(N3CCOCC3)c3oc4ncccc4c3n2)c1 | cell-free assay | 0.5 µM | remaining signal | 101%
CCCCNc1ncc2c(-c3ccc(F)cc3)nn(C[C@H]3CC[C@H](N)CC3)c2n1 | target engagement in cells, inhibitor, chemoproteomics | 20 mM | inhibition | 2.2%
CN(C)C(=O)Cn1cc(-c2nc([C@@](C)(c3ccc(-c4cnc(N)nc4)cc3)C3CC3)no2)cn1 | cell-free assay, competition with immobilised ligand | 1 µM | remaining binding | 100%
Cc1sc(C(=O)NC2COC2)cc1-n1cc(NC(=O)Nc2c(F)cccc2Cl)cn1 | enzyme activity, inhibitor | 10 µM | remaining activity | 115%
O=C(NS(=O)(=O)c1ccc(NCC2CCOCC2)c([N+](=O)[O-])c1)c1ccc(N2CCN(Cc3ccc(C(F)(F)F)cc3-c3ccc(Cl)cc3)CC2)cc1Oc1cnc2[nH]ccc2c1 | cell-free assay, competition with immobilised ligand | 1 µM | remaining binding | 100%
CC/C(=N\NC(=O)NCc1cccc(O)c1)c1ccc(O)c(C)c1O | enzyme activity, inhibitor | 0.1 µM | inhibition | -2.3%
Nc1nc(NC2CCCCC2)sc1C(=O)c1ccccc1 | enzyme activity, inhibitor | 10 µM | remaining activity | 86%
CC(C)c1ccc(NC(=O)c2cccs2)c(-c2nc3ccccc3[nH]c2=O)c1 | enzyme activity, inhibitor | 1 µM | activity vs control | 104%
Cc1ccc(NC(=O)c2ccc(C)c(C(F)(F)F)c2)cc1C#Cc1nn(C2CCC(O)CC2)c2ncnc(N)c12 (centres unmarked) | cell-free assay | 10 µM | remaining signal | 62%
COc1cc(/C=C/C(=O)CC(=O)/C=C/c2ccc(O)c(OC)c2)ccc1O | enzyme activity, inhibitor | 1 µM | activity vs control | 86%
COc1cc(-c2cn(C3CCc4c(F)cccc4N(CC(F)(F)F)C3=O)nn2)ccc1-n1cnc(C)c1 (centres unmarked) | cell-free assay, competition with immobilised ligand | 1 µM | remaining binding | 100%
Cc1cnc(NC2CCOCC2)nc1-n1cnc(C(=O)NC(CN)c2cc(F)cc(Cl)c2)c1 (centres unmarked) | enzyme activity, inhibitor, radiometric | 1 µM | remaining activity | 88%
COc1cccc2c(NCc3ccccc3)nc(-n3c(N)nc4ccccc43)nc12 | target engagement in cells, inhibitor, chemoproteomics | 20 mM | inhibition | -2.1%
C=CC(=O)Nc1cc(Nc2nccc(Nc3cc(Cl)c(F)cc3C(C)(C)O)n2)c(OC)cc1N1CC[C@@H](N(C)C)C1 | enzyme activity, inhibitor | 1 µM | inhibition | 2%
N#CCCc1ccc2c(c1)-c1[nH]c3ccc([N+](=O)[O-])cc3c1CC(=O)N2 | cell-free assay | 0.5 µM | remaining signal | 96%
CCc1ccccc1C(=O)Nc1n[nH]c2c(C)c(F)c(C3C(C#N)=C(C)N(C)C(C)=C3C#N)cc12 | cell-free assay, competition with immobilised ligand | 1 µM | remaining binding | 76%
Oc1cccc(-c2nc(N3CCOCC3)c3oc4ncccc4c3n2)c1 | enzyme activity, inhibitor | 10 µM | remaining activity | 99%
O=C1NC(=O)c2cc(Nc3ccc(F)cc3)c(Nc3ccc(F)cc3)cc21 | cell-free assay | 0.5 µM | remaining signal | 104%
O=C(Nc1cnc(Oc2ccc(F)cc2)nc1)N1CCc2ncccc2[C@@H]1c1ccc(F)cc1 | cell-free assay, competition with immobilised ligand | 1 µM | remaining binding | 73%
COc1cc(-c2cc(-c3ccc(N4CCNCC4)cc3)cnc2C)cc(OC)c1OC | enzyme activity, inhibitor | 1 µM | inhibition | 1%
CCN(CC)CCNC(=O)c1c(C)[nH]c(/C=C2\C(=O)Nc3ccc(F)cc32)c1C | enzyme activity, inhibitor | 10 µM | inhibition | 87%
CCCOc1ccc([C@@H]2[C@@H](C(=O)O)[C@H](c3ccc4c(c3)OCO4)CN2CC(=O)Nc2c(CC)cccc2CC)cc1 | cell-free assay, competition with immobilised ligand | 1 µM | remaining binding | 100%
Cc1ccc(Nc2nccc(N(C)c3ccc4c(C)n(C)nc4c3)n2)cc1S(N)(=O)=O | enzyme activity, inhibitor | 0.3 µM | inhibition | 13%
Nc1c(C(=O)NCc2ccc(C(=O)NCCCC3CCCCC3)cc2)cnn1-c1ccccc1 | cell-free assay, competition with immobilised ligand | 0.1 µM | remaining binding | 100%
COc1cc(Nc2cnc(C#N)c(O[C@H](C)CN(C)C)n2)ncc1-c1cnn(C)c1 | enzyme activity, inhibitor, radiometric | 1 µM | remaining activity | 92%
Cc1noc([C@H]2C[C@@H](c3ccc(C(F)(F)F)cc3)CN(C(=O)N3CCS(=O)(=O)C3)C2)n1 | cell-free assay, competition with immobilised ligand | 1 µM | remaining binding | 100%
CNC(=O)c1cc(Oc2ccc(NC(=O)Nc3ccc(Cl)c(C(F)(F)F)c3)cc2)ccn1 | enzyme activity, inhibitor | 0.3 µM | inhibition | -6%
Nc1ncnc2occ(-c3ccc(NC(=O)Nc4cc(C(F)(F)F)ccc4F)cc3)c12 | cell-free assay | 20 µM | remaining signal | 5.5%
Cc1ccc(C(=O)Nc2ccc(CN3CCN(C)CC3)c(C(F)(F)F)c2)cc1C#Cc1cnc2cccnn12 | enzyme activity | 23.5 nM | remaining activity | 74%
